Laboratory results taken from ChEMBL document CHEMBL1124425, “Alkylating partial muscarinic agonists related to oxotremorine. N-[4-[(2-haloethyl)methylamino]-2-butynyl]-5-methyl-2-pyrrolidones” (J Med Chem, 1989).

What was measured:
[1] = First order rate constant of compound was determined in 50 mM phosphate buffer (pH 7.4) at 37 degree celsius; assay type: ADME
Procedure, shortened: (§1)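 Solvolysis in 50 mM phosphate buffer pH 7.4 at 37 °C. Halide release by argentometric titration. Aziridinium ion quantified by thiosulfate reaction and iodine back-titration. k1 and k2 obtained by unweighted Gauss-Newton nonlinear fit, with half-lives following from them.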

[2] = Rate constant for decay of compound was determined in 50 mM phosphate buffer (pH 7.4) at 37 degree celsius; assay type: ADME; procedure, shortened: as §1
Rattus norvegicus = species: Rattus norvegicus; assay: Rate constants of compound was determined at muscarinic receptor in the rat cerebral cortex; assay type: ADME
Procedure, shortened: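 Rat cortex homogenate (25 mg wet tissue/mL, 50 mM phosphate pH 7.4), preincubated 10 min at 37 °C. Precyclized haloethylamines then added at 0.1 mM to 1 nM final for 30 min. Reaction stopped with thiosulfate (1.0 mM) and atropine (0.1 mM), and tissue washed four times. Residual binding of 0.4 nM [3H]QNB measured over 1 h at 37 °C. Rate equation fitted by unweighted nonlinear regression, using initial aziridinium concentration.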

[3] = Dissociation constant of compound was determined at muscarinic receptor in the rat cerebral cortex; assay type: tissue-based
Procedure, shortened: (§2)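 Male Sprague-Dawley rat cerebral cortex homogenised in 50 mM phosphate buffer pH 7.4 and centrifuged at 30000g. Competition against 0.3 nM (-)-[3H]NMS with the aziridinium ions, 1 h at 0 °C, triplicates, five experiments. Nonspecific binding taken with 10 µM atropine. Two-site fit by unweighted nonlinear regression gave KH and KL, which were corrected for [3H]NMS occupancy.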

[4] = Percentage affinity of compound towards muscarinic receptor sites in the rat cerebral cortex; assay type: tissue-based; procedure, shortened: as §2
[5] = Equilibrium binding parameters of compound was determined at muscarinic receptor in the rat cerebral cortex; assay type: tissue-based; procedure, shortened: as §2
[6] = Ratio of binding constants KL to KH was determined; procedure, shortened: as §2
[7] = Binding affinity of compound towards muscarinic receptor using radioligand [3H]NMS in the rat cerebral cortex; assay type: tissue-based; procedure, shortened: as §2
[8] = Half life of compound was determined in 50 mM phosphate buffer (pH 7.4) at 37 degree celsius; assay type: ADME; procedure, shortened: as §1
[9] = Acute toxicity of compound when injected intravenously in mice; assay type: organism-based; conditions: mouse, in vivo, iv
[10] = First order rate constant of compound was determined in 50 mM phosphate buffer (pH 7.4) at 24 degree celsius; assay type: ADME
Procedure, shortened: (§3)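 Solvolysis in 50 mM phosphate buffer pH 7.4 at 24 °C. Halide release measured by argentometric titration. Aziridinium ion was reacted with thiosulfate, and the excess was back-titrated with iodine. k1 (cyclisation) and k2 (aziridinium decay) came from an unweighted Gauss-Newton fit of kinetic models.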

[11] = Rate constant for decay of compound was determined in 50 mM phosphate buffer (pH 7.4) at 24 degree celsius; assay type: ADME; procedure, shortened: as §3

Structure (SMILES)	K1 [1]	K2 [2]	K3 (Rattus norvegicus)	KA [3]	Affinity [4]	KH [5]	KL [5]	Ratio [6]	Ki [7]	T1/2 ([8]; buffer)	half-life ([8]; phosphate buffer)	LD50 [9]	K1 [10]	K2 [11]
CN(CC#CCN1CCCC1=O)CCBr	0.85 min⁻¹	0.04 min⁻¹	0.062 min⁻¹	0.35 µM	16.5%	0.001 µM	0.47 µM	466						
CC1CCC(=O)N1CC#CC[N+]1(C)CC1 (configuration not stated)									53 nM					
CC1CCC(=O)N1CC#CCN(C)CCCl (configuration not stated)	0.025 min⁻¹	0.045 min⁻¹	0.091 min⁻¹	0.058 µM						15.3 min	27.7 min	396 µmol/kg		
C[N+]1(CC#CCN2CCCC2=O)CC1									330 nM					
CN(CC#CCN1CCCC1=O)CCCl	0.019 min⁻¹	0.033 min⁻¹	0.064 min⁻¹	0.79 µM										
CC1CCC(=O)N1CC#CCN(C)CCBr (configuration not stated)	0.89 min⁻¹	0.06 min⁻¹	0.096 min⁻¹	0.035 µM	14.2%	0.001 µM	0.071 µM	71				81 µmol/kg	0.18 min⁻¹	0.0096 min⁻¹
